For two compounds, Kd and Km results are on record in article PMC3972754 (European biophysics journal : EBJ, 2013).

The target of assay [1] is T1, cPAH (phenylalanine hydroxylase from Chromobacterium violaceum) (Chromobacterium violaceum, UniProt P30967, S203P). As to the kind of experiment: biochemical.
For assay [2], the target named is T2, cPAH (phenylalanine hydroxylase from Chromobacterium violaceum) (Chromobacterium violaceum, UniProt P30967).
T2 sequence (P30967 1-297): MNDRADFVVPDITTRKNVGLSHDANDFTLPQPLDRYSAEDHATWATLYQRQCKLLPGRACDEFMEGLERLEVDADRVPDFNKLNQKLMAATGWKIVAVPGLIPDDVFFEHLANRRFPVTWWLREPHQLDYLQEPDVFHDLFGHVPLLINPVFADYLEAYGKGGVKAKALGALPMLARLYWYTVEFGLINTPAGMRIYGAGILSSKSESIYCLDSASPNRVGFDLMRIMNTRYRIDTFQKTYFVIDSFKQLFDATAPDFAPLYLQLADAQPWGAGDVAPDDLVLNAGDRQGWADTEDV
The experiment in a line: ITC, one-site model. It is filed as binding.

In assay [3] the target is T3, cPAH (phenylalanine hydroxylase from Chromobacterium violaceum) (Chromobacterium violaceum, UniProt P30967, T254A). As to the kind of experiment: biochemical.
The target in assay [4] is T2, cPAH (phenylalanine hydroxylase from Chromobacterium violaceum). As to the kind of experiment: tyrosine formation at […] nm, initial rates. It is filed as biochemical. The settings on record: 20 °C, 0.1 M Na-HEPES pH 7.4, O2 saturated, FeSO4, 350 µM DMPH4.
Assay [5] addresses T4, cPAH (phenylalanine hydroxylase from Chromobacterium violaceum) (Chromobacterium violaceum, UniProt P30967, F258A). As to the kind of experiment: biochemical.
Assay [6] deals with T5, cPAH (phenylalanine hydroxylase from Chromobacterium violaceum) (Chromobacterium violaceum, UniProt P30967, Y155A). The experiment in a line: biochemical.
Assay [7] addresses T4, cPAH (phenylalanine hydroxylase from Chromobacterium violaceum). The experiment in a line: biochemical. This is another data set of the same source.
Assay [8] deals with T2, cPAH (phenylalanine hydroxylase from Chromobacterium violaceum). The experiment in a line: ITC. The assay is classed as binding. In a few lines:
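Untagged or GST-cleaved C. violaceum cPAH (WT or point mutants), dialysed overnight against 50 mM HEPES pH 7.4. Amino-acid ligand (1–10 mM) titrated into 50–100 µM protein over 18 × 2 µL injections. Buffer-only reference subtracted; one-site fit; duplicates. Anaerobic variant (argon, 25 °C): apo enzyme reconstituted with 0.5–1.0 mol ferrous ammonium sulfate per mol PAH, plus 200 µM pterin cofactor, equilibrated 15 min.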

Assay [9] deals with T5, cPAH (phenylalanine hydroxylase from Chromobacterium violaceum). The experiment in a line: biochemical. This is another data set of the same source.
Assay [10] concerns the target T3, cPAH (phenylalanine hydroxylase from Chromobacterium violaceum). As to the kind of experiment: biochemical. The source holds these as a separate data set.
The target in assay [11] is T1, cPAH (phenylalanine hydroxylase from Chromobacterium violaceum). As to the kind of experiment: biochemical. This is another data set of the same source.

Structures can show the parent of a compound that is named as a salt. Where two headings read alike, the source gives them in different places.

As for `N[C@@H](Cc1ccccc1)C(=O)O` [phenylalanine], the Kd in [1] was 7 ± 0.3 µM; in assay [2], 24 ± 1.1 µM; in assay [3] it was 376 ± 10 µM; in assay [5], 775 ± 44 µM; in assay [6], 559 ± 30 µM. Moreover, in assay [4], the Km turned out to be 244 ± 40.8 µM.
Take `C[C@H](O)[C@H](O)[C@H]1CNc2nc(N)[nH]c(=O)c2N1` [BH4, (6R)-5,6,7,8-tetrahydrobiopterin dihydrochloride]: the Kd in assay [7] amounted to 29.3 ± 1.6 µM; in assay [8], 23.5 ± 1.6 µM; in assay [9], 16.2 ± 0.7 µM; in assay [10] it was 43.6 ± 4.2 µM; in assay [11], 35.2 ± 3.3 µM.
